Experimental data from different studies.
Compare with care: the assays were run in different laboratories.
Target: Platelet-derived growth factor receptor beta (PDGFRB, Homo sapiens, UniProt P09619)

Compound	effect on	mode	method	endpoint	result
FC(F)(F)c1ccc(CNc2ccc(Cc3c[nH]c4ncc(Cl)cc34)cn2)cn1	enzyme activity	inhibitor	–	IC50	8 nM
C=CC(=O)Nc1cccc(CN2C(=O)N(c3c(Cl)c(OC)cc(OC)c3Cl)Cc3cnc(NCCCCN(CC)CC)nc32)c1	binding	–	competition with immobilised ligand	Kd	480 nM
Cc1ccc(NC(=O)c2ccc(C)c(C(F)(F)F)c2)cc1C#Cc1nn(C2CCC(O)CC2)c2ncnc(N)c12 (centres unmarked)	enzyme activity	inhibitor	radiometric	IC50	> 10000 nM
Cc1ccc(NC(=O)c2ccc(CN3CCS(=N)(=O)CC3)cc2)cc1Nc1nccc(-c2cccnc2)n1	binding	–	competition with immobilised ligand	Kd	19 nM
CCN1CCN(Cc2ccc(C(=O)Nc3ccc(C)c(Oc4ccc5c(c4)CC(=O)N5)c3)cc2C(F)(F)F)CC1	enzyme activity	inhibitor	–	IC50	> 10000 nM
COc1ccc2c(Oc3ccc4c(C(=O)Nc5ccccc5N)cccc4c3)ccnc2c1	enzyme activity	inhibitor	–	IC50	93 nM
Cc1cnc(-c2ccc(-c3ccc(NC(=O)Nc4c(F)cc(F)cc4F)cc3F)c3c2C(=O)NC3)[nH]1	binding	–	competition with immobilised ligand	Kd	0.4 nM
Cc1cc(Nc2cc3ncccc3c(N[C@@H]3C[C@H]4CC[C@@H](C3)N4CCC#N)n2)n[nH]1	binding	–	competition with immobilised ligand	Kd	68 nM
